Results from ChEMBL document CHEMBL3861957, “Straightforward synthesis of 2,4,6-trisubstituted 1,3,5-triazine compounds targeting cysteine cathepsins K and S” (Eur J Med Chem, 2016).

Key:
[1] = molecular target: T1, Cathepsin K (Homo sapiens, UniProt P43235); assay: Inhibition of human cathepsin K expressed in Pichia pastoris using Z-Phe-Arg-AMC as substrate after 30 mins by spectromicrofluorimetric method
T1 sequence (P43235 whole entry): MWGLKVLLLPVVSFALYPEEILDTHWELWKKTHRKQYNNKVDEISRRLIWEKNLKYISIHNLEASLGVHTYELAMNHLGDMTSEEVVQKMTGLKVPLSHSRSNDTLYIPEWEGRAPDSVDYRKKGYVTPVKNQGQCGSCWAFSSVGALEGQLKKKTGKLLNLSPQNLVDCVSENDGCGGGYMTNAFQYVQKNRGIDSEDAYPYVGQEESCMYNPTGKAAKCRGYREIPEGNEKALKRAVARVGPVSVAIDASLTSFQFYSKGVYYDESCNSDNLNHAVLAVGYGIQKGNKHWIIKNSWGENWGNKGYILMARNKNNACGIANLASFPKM
In short: (§1)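 Enzyme (0.5 nM) preincubated 30 min at 37 °C with inhibitor (0-250 nM) in 0.1 M sodium acetate pH 5.5, 2 mM DTT, 0.01% Brij35. Residual activity on Z-Phe-Arg-AMC at 2.5, 5 and 10 µM, fluorescence ex 350/em 460 nm. IC50 averaged from slopes. Triplicate, repeated three times.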

[2] = molecular target: Cathepsin B (Homo sapiens, UniProt P07858); assay: Inhibition of human cathepsin B using Z-Phe-Arg-AMC as substrate after 30 mins by spectromicrofluorimetric method; in short: as §1
[3] = molecular target: Cathepsin S (Homo sapiens, UniProt P25774); assay: Inhibition of human cathepsin S using Z-LR-AMC as substrate after 30 mins by spectromicrofluorimetric method
In short: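 Cathepsin S (0.5 nM) preincubated 30 min at 37 °C with inhibitor (0-250 nM) in 0.1 M sodium acetate pH 5.5 containing 2 mM DTT and 0.01% Brij35. Residual activity read with Z-LR-AMC at 2.5, 5 and 10 µM, fluorescence ex 350/em 460 nm. IC50 averaged from slopes. Triplicate, repeated three times.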

[4] = molecular target: Procathepsin L (Homo sapiens, UniProt P07711); assay: Inhibition of human cathepsin L using Z-Phe-Arg-AMC as substrate after 30 mins by spectromicrofluorimetric method; in short: as §1
Procathepsin L, sequence (P07711 whole entry): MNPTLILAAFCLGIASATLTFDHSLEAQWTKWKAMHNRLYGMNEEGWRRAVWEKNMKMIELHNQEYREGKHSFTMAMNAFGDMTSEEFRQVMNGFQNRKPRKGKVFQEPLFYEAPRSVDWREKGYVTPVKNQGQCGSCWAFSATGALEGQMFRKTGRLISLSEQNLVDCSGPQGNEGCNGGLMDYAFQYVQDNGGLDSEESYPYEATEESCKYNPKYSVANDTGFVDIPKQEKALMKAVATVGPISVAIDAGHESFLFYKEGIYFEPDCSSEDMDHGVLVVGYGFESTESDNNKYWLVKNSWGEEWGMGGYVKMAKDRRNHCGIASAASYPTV

Cathepsin S, sequence (P25774 whole entry): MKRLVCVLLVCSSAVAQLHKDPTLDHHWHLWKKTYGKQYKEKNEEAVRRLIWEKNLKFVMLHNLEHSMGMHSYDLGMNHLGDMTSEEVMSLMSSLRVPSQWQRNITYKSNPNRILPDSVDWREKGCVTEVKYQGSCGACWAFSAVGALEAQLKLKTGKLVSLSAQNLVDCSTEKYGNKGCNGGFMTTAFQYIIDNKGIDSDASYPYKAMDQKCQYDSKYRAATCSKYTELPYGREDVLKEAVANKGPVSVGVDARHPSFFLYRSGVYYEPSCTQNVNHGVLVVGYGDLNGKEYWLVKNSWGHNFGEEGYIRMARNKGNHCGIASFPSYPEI

| SMILES | IC50 [1] | IC50 [2] | IC50 [3] | IC50 [4] |
| --- | --- | --- | --- | --- |
| N#Cc1nc(Nc2cccc([N+](=O)[O-])c2)nc(N2CCNCC2)n1 | 17 nM | 34 nM | 17 nM | 17 nM |
| N#Cc1nc(NC[C@H](O)c2ccccc2)nc(N2CCNCC2)n1 | 68 nM | 136 nM | 23 nM | 45 nM |
| N#Cc1nc(Nc2ccc(C(F)(F)F)cc2)nc(N2CCNCC2)n1 | 28 nM | – | 23 nM | – |
| N#Cc1nc(NC[C@H](O)c2ccccc2)nc(NC2CCCCC2)n1 | 70 nM | – | 23 nM | – |
| COc1ccc(Nc2nc(C#N)nc(NC3CCCCC3)n2)cc1 | 23 nM | – | 136 nM | 226 nM |
| Cc1cccc(CNc2nc(C#N)nc(NC3CCCCC3)n2)c1 | 60 nM | – | 23 nM | – |
| N#Cc1nc(Nc2ccc([N+](=O)[O-])cc2)nc(NC2CCCCC2)n1 | 17 nM | – | 90 nM | 136 nM |
| N#Cc1ccc(Nc2nc(C#N)nc(N3CCNCC3)n2)cc1 | 28 nM | 57 nM | – | 113 nM |
| COc1ccc(Nc2nc(C#N)nc(N3CCNCC3)n2)cc1 | 17 nM | 45 nM | 17 nM | 17 nM |
| Cc1cccc(CNc2nc(C#N)nc(N3CCNCC3)n2)c1 | 23 nM | 57 nM | 17 nM | – |
| N#Cc1nc(Nc2ccc(C(F)(F)F)cc2)nc(NC2CCCCC2)n1 | 34 nM | – | 102 nM | – |
| N#Cc1nc(NCCc2ccccc2)nc(NC2CCCCC2)n1 | 80 nM | – | 23 nM | – |
| N#Cc1nc(Nc2cccc([N+](=O)[O-])c2)nc(NC2CCCCC2)n1 | 17 nM | 79 nM | 28 nM | 23 nM |
| N#Cc1nc(Nc2ccc([N+](=O)[O-])cc2)nc(N2CCNCC2)n1 | 17 nM | – | 23 nM | 17 nM |
| N#Cc1ccc(Nc2nc(C#N)nc(NC3CCCCC3)n2)cc1 | 67 nM | – | 23 nM | – |
